Key:
Canis familiaris [1] = assay: Tested in vivo for change in heart rate (HR) in dog after intravenous dose of 3 ug/kg; assay type: functional, Canis lupus familiaris
Canis familiaris [2] = assay: Tested in vivo for change in heart rate (HR) in dog after intravenous dose of 300 ug/kg; assay type: functional, Canis lupus familiaris
Canis familiaris [3] = assay: Tested in vivo for change in heart rate (HR) in dog after intravenous dose of 30 ug/kg; assay type: functional, Canis lupus familiaris
Canis familiaris [4] = assay: Tested in vivo for change in maximal arterial pressure (MAP) in dog after intravenous dose of 30 ug/kg; assay type: functional, Canis lupus familiaris, Artery
How it was run: (§1)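 Mean arterial blood pressure was recorded in dogs (N = 2) given the hydrobromide salt by intravenous infusion, dosed as (μg/kg)/min. Values are percent change from the control reading taken just before infusion. The minimum change counted as significant (p < 0.05) was ±5.2%.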

Dopamine receptor [5] = assay: Tested in vitro for dopamine agonist activity in rabbit ear artery after at a dose of 3 ug/kg; assay type: functional, tissue-based, Oryctolagus cuniculus
How it was run: (§2)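 Isolated perfused rabbit ear artery preparation, used to assess activation of presynaptic dopamine receptors.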

Canis familiaris [6] = assay: Tested in vivo for change in maximal arterial pressure (MAP) in dog after intravenous dose of 300 ug/kg; assay type: functional, Canis lupus familiaris, Artery; how it was run: as §1
Canis familiaris [7] = assay: Tested in vivo for change in maximal arterial pressure (MAP) in dog after intravenous dose of 3 ug/kg; assay type: functional, Canis lupus familiaris, Artery; how it was run: as §1
Canis familiaris [8] = assay: Tested in vivo for change in heart rate (HR) in dog after intravenous dose of 30 (ug/kg)/min
Canis familiaris [9] = assay: Tested in vivo for change in maximal arterial pressure (MAP) in dog after intravenous dose of 30 mg/kg; assay type: functional, Canis lupus familiaris, Artery
Dopamine receptor [10] = assay: Tested in vitro for dopamine agonist activity in rabbit ear artery after at a dose of 0.3 mg/kg; assay type: functional, Oryctolagus cuniculus; design: dose 0.3 mg/kg
Canis familiaris [11] = assay: Tested in vivo for change in maximal arterial pressure (MAP) in dog after intravenous dose of 30 (ug/kg)/min
Dopamine receptor [12] = assay: Tested in vitro for dopamine agonist activity in rabbit ear artery after at a dose of 3 mg/kg; assay type: functional, Oryctolagus cuniculus; how it was run: as §2
Canis familiaris [13] = assay: Tested in vivo for change in heart rate(HR) in dog after intravenous dose of 3 mg/kg; assay type: functional, Canis lupus familiaris

## NCCc1ccc(O)c2c1CC(=O)N2
Canis familiaris [1]
  Change: -2.9%
Canis familiaris [2]
  Change: -15.8%
Canis familiaris [3]
  Change: -2.9%
Canis familiaris [4]
  Change: -16.1%
Dopamine receptor [5]
  EC50: 116 nM
Canis familiaris [6]
  Change: 62.6%
Canis familiaris [7]
  Change: -10.6%

## CCCN(CCC)CCc1ccc(O)c2c1CC(=O)N2 [SKF-89124A]
Canis familiaris [8]
  Change: -6.9%
Canis familiaris [9]
  Change: 28.4%
Dopamine receptor [10]
  EC50: 1.8 nM
Canis familiaris [11]
  Change: 28.4%

## C=CCN1CCc2c(cc(O)c(O)c2Cl)C(c2ccc(O)cc2)C1 (stereo unspecified)
Dopamine receptor [10]
  EC50: 122 nM

## CCCN(CCC)CCc1ccc(O)c(O)c1
Dopamine receptor [12]
  EC50: 80 nM
Canis familiaris [9]
  Change: -17.7%
Canis familiaris [11]
  Change: -21.9%
Canis familiaris [13]
  Change: 1.5%
